Assay outcomes deposited in PubChem by Sanford-Burnham Center for Chemical Genomics.
A selection: hits, their analogues and other compounds. The true share with any hit is near 1.7%.
MLLE-PAM2 inh = inhibitors of PABP1 MLLE–PAM2 peptide binding, primary screen, biochemical, fluorescence polarization, FITC-PAM2, GST-MLLE; Polyadenylate-binding protein 1 (Homo sapiens), P11940; inhibition, % at 20 µM; 0.36% of 360,000 active; AID 588489, 2011; in the data active = inhibition above about 35%, passing the limit was not always enough
SKN-1 block = suppressors of acrylamide-induced Pgst-4::GFP reporter in worms, primary screen, SKN-1 inhibitor project, whole organism, uHTS, GFP/RFP fluorescence ratio, strain VP596; C. elegans VP596 Pgst-4::GFP/RFP ratio, 24 h; inhibition, % at 21.8 µM; 0.49% of 360,000 active; AID 624304, 2012;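 active = interference check ratio from 0.5 to 1.5 plus GFP to RFP signal ratio inhibition reaching or exceeding a fixed threshold, cut at about 30% in these data, passing the limit was not always enough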
PABP FP inh = PABP poly(A) RNA binding inhibitors, primary screen, biochemical, fluorescence polarization, uHTS | AID 2014, 2009 | 1% of 290,000 active | inhibition, % at 35 µM | Polyadenylate-binding protein 1 (Homo sapiens), P11940;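 also: calls also rest on retests at 20 µM and on dose response follow-up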
eIF4H FP inh = human eIF4H binding inhibitors, primary screen, translation initiation inhibitor project, biochemical, uHTS, fluorescence polarization. inhibition, % at 35 µM. Eukaryotic translation initiation factor 4H (Homo sapiens), Q15056. eIF4H fluorescence polarization binding assay. 0.94% of 290,000 active;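 also: calls also rest on retests at 20 µM and on dose response follow-up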
MT1-MMP act inh = blockers of MT1-MMP proenzyme processing, primary screen, HT1080 RFP-PRO-GFP cells, GFP/RFP fluorescence. GFP/RFP ratio fluorescence, overnight; percent of plate control window, DMSO zero. GFP/RFP ratio change, % at 20 µM. 0.061% of 360,000 active. AID 651647, 2012;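 active = GFP/RFP ratio change of at least 30% with cell ATP level not reduced by more than half and red fluorescence within 50% of control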
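Test system: HT1080 RFP-PRO-GFP cells; Benchmarks: DMSO and RFP-L50D-GFP cell wells; Timing: cells overnight before dosing, compound overnight, 37 °C, 5% CO2; Compound: one 20 µM compound dose with 1% DMSO; Read-out: GFP/RFP fluorescence ratio.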
MT1-MMP conf = MT1-MMP activation inhibitors, hit retest, confirmation, single concentration, fluorescence, HT1080 RFP-PRO-GFP cells; GFP and RFP fluorescence ratio, overnight; shares compounds with MT1-MMP act inh; 10% of 200 active; inhibition, % at 20 µM;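 active = inhibition of at least 50% in the primary cell screen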
Hits are given with their value. Unless noted, no rule for the calls is given here.

COC(=O)C1=C(c2ccc(OC)c(OC)c2)C[C@@H]2CC[C@H]1N2C(=O)N1CCCC1 was read as MLLE-PAM2 inh inactive, SKN-1 block inactive, MT1-MMP act inh 34 and MT1-MMP conf inactive.
Cn1cccc1/C=C1/C(=O)NC(=S)N(Cc2ccc(F)cc2)C1=O was read as MLLE-PAM2 inh inactive, SKN-1 block inactive, PABP FP inh inactive, eIF4H FP inh inactive, MT1-MMP act inh 39 and MT1-MMP conf inactive.
For COc1ccc(NC2(C#N)CCCCC2)cc1 the results were MLLE-PAM2 inh inactive, SKN-1 block inactive, PABP FP inh inactive, eIF4H FP inh inactive and MT1-MMP act inh inactive.
Screening COc1ccc(/C=C2\C(=O)NC(=O)N(CCC3=CCCCC3)C2=O)c(OC)c1 returned MLLE-PAM2 inh inactive, SKN-1 block inactive, PABP FP inh inactive, eIF4H FP inh inconclusive and MT1-MMP act inh inactive.
Screening CCN(CC)C(=O)c1ccc(NC(=O)C2=C(C)OCCS2)cc1 returned MLLE-PAM2 inh inactive, SKN-1 block inactive, PABP FP inh inactive, eIF4H FP inh inactive and MT1-MMP act inh inactive.
